Source: ChEMBL document CHEMBL4765452, “Discovery of (E)-N-(4-methyl-5-(3-(2-(pyridin-2-yl)vinyl)-1H-indazol-6-yl)thiazol-2-yl)-2-(4-methylpiperazin-1-yl)acetamide (IHMT-TRK-284) as a novel orally available type II TRK kinase inhibitor capable of overcoming multiple resistant mutants” (Eur J Med Chem, 2020)

How the values were obtained:
[1] = Half life in Beagle dog at 5 mg/kg, po; format: ADME, organism-based, Canis lupus familiaris; conditions: in vivo
[2] = Half life in Sprague-Dawley rat at 1 mg/kg, iv; format: ADME, organism-based; conditions: in vivo
[3] = Toxicity in mouse xenografted with mouse BAF3 cells harboring TEL fused TRKB assessed as effect on body weight at 40 to 80 mg/kg, po administered once daily for 10 days; format: organism-based; conditions: in vivo, 240 h, dose 40-80 mg/kg/day, time 10 day
Method in brief: (§1)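 nu/nu mice were given subcutaneous right-flank implants in 1:1 DMEM/matrigel: 1 million BaF3 fusion cells or 5 million KM-12-LUC cells. Oral gavage started at 150–200 mm3 (xenograft) or 200–400 mm3 (allograft). Dosing used 40 or 80 mg/kg in HKI vehicle (0.5% methylcellulose/0.4% Tween 80 in ddH2O), with 5 mice per group. Body weight was recorded daily and behaviour observed.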

[4] = Toxicity in mouse xenografted with human […] cells assessed as effect on abnormal behaviour at 40 to 80 mg/kg, po administered once daily for 10 days; format: organism-based; conditions: in vivo, 240 h, dose 40-80 mg/kg/day, time 10 day; method in brief: as §1
[5] = target: Platelet-derived growth factor receptor beta (Homo sapiens, UniProt P09619); experiment: Inhibition of human PDGFR beta by Z-LYTE or ADP-Glo assay
Method in brief: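 Purified kinase proteins tested biochemically in Z'LYTE or ADP-Glo format.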

[6] = Apparent volume of distribution in mouse at 1 mg/kg, iv; format: ADME, organism-based; conditions: in vivo, read-out: Vz
[7] = tested on: High affinity nerve growth factor receptor (Homo sapiens), P04629 [G667C]; experiment: Inhibition of LMNA fused TRKA G667C mutant (unknown origin) transfected in mouse BAF3 cells assessed as growth inhibition after 72 hrs by CCK8 assay; format: cell-based
Method in brief: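 TEL- or LMNA-fusion isogenic BaF3 lines grown in RPMI 1640 with 10% FBS and 1% penicillin/streptomycin at 37 °C, 5% CO₂; suspension cells collected by spinning at 800 rpm for 4 min before use; growth inhibition scored as GI₅₀.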

[8] = target: T1, High affinity nerve growth factor receptor (Homo sapiens, UniProt P04629); experiment: Inhibition of TEL fused wild type TRKA (unknown origin) transfected in mouse BaF3 cells assessed as reduction in phosphorylation at Y490 residue after 2 hrs by Western blot analysis; format: cell-based
Method in brief: (§2)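 Isogenic BaF3 lines, made in-house, grown in RPMI 1640 with 10% FBS and 1% penicillin/streptomycin at 37 °C under 5% CO2. Serially diluted compound added for 2 h. Cells collected and lysed, and lysates analysed by western blotting for phospho-TRK. EC50 derived from the blots.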
Target sequence in this assay (P04629 whole entry, the tested form may be a part): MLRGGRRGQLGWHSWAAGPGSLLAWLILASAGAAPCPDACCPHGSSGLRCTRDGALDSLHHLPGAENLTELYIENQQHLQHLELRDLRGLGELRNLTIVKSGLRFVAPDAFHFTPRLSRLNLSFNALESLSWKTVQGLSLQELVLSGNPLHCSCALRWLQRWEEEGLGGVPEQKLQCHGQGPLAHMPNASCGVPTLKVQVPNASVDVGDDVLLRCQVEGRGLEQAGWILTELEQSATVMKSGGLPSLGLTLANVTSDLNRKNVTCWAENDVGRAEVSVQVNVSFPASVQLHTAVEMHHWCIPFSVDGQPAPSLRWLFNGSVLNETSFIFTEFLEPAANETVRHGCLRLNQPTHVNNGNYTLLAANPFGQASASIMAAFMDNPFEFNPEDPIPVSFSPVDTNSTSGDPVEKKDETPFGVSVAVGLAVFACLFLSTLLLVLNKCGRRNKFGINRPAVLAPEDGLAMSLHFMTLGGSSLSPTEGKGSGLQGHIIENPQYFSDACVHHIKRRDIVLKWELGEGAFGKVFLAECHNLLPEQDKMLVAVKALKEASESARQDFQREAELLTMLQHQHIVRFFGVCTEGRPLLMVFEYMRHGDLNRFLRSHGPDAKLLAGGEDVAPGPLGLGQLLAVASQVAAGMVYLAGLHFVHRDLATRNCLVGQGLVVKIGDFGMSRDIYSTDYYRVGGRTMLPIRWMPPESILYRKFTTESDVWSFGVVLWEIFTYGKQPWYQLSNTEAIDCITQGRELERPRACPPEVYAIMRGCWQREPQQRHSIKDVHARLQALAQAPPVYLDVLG

[9] = Tmax in Sprague-Dawley rat at 10 mg/kg, po; format: ADME, organism-based; conditions: in vivo
Method in brief: (§3)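 Single-dose PK in mice, Sprague Dawley rats and beagle dogs, given i.v. (1 mg/kg) or p.o. (10 mg/kg mice and rats; 5 mg/kg dogs). AUC0-t, T1/2, Tmax and oral bioavailability (F) derived from plasma profiles.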

[10] = Cmax in Sprague-Dawley rat at 10 mg/kg, po; format: ADME, organism-based; parameters: route oral, dose 10 mg/kg; conditions: in vivo
[11] = Toxicity in mouse xenografted with human […] cells assessed as effect on body weight at 40 to 80 mg/kg, po administered once daily for 10 days; format: organism-based; conditions: in vivo, 240 h, dose 40-80 mg/kg/day, time 10 day; method in brief: as §1
[12] = Inhibition of LMNA fused TRKA F589L mutant (unknown origin) transfected in mouse BaF3 cells assessed as reduction in phosphorylation at Y490 residue after 2 hrs by Western blot analysis; conditions: Homo sapiens, BaF3, 2 h
[13] = Tmax in mouse at 1 mg/kg, iv; format: ADME, organism-based; conditions: in vivo; method in brief: as §3
[14] = target: T2, BDNF/NT-3 growth factors receptor (Homo sapiens, UniProt Q16620); experiment: Inhibition of TEL fused wild type TRKB (unknown origin) transfected in mouse BaF3 cells assessed as reduction in phosphorylation at Y515 residue after 2 hrs by Western blot analysis; format: cell-based; method in brief: as §2
Target sequence in this assay (Q16620 whole entry, the tested form may be a part): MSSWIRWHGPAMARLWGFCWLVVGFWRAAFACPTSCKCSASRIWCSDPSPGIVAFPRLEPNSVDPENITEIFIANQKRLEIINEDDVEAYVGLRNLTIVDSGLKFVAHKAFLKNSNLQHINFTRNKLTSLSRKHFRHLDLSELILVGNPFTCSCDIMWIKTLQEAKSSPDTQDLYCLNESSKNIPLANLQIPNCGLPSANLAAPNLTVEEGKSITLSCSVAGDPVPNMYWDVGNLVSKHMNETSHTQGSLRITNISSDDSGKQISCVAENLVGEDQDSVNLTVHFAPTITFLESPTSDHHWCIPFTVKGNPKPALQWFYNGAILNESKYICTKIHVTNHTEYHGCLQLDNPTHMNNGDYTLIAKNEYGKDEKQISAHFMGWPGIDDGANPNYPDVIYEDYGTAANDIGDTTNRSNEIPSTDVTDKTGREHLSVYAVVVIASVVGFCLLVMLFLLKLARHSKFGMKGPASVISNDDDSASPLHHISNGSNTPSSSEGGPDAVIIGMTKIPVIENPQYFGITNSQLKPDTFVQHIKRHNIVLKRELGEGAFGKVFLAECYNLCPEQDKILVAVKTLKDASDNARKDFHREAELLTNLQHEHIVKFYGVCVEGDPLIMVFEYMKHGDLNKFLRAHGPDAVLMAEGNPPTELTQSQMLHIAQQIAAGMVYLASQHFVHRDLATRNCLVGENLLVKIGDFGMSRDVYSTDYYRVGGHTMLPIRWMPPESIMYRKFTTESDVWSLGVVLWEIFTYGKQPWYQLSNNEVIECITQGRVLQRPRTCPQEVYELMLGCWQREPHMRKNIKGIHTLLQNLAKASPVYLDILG

[15] = AUC (0 to t) in Sprague-Dawley rat at 10 mg/kg, po; format: ADME, organism-based; parameters: dose 10 mg/kg; conditions: in vivo
Method in brief: (§4)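 Intravenous and oral arms were run in parallel in each species (mice, Sprague Dawley rats, beagle dogs). Exposure is reported as AUC0-t in ng/mL·h.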

[16] = Toxicity in mouse xenografted with mouse BAF3 cells harboring […] TRKA-F589L mutant assessed as effect on abnormal behaviour at 40 to 80 mg/kg, po administered once daily for 10 days; format: organism-based; conditions: in vivo, 240 h, dose 40-80 mg/kg/day, time 10 day; method in brief: as §1
[17] = AUC (0 to t) in Beagle dog at 1 mg/kg, iv; format: ADME, organism-based, Canis lupus familiaris; parameters: dose 1 mg/kg; conditions: in vivo; method in brief: as §4
[18] = tested on: BaF3; experiment: Antitumor activity against mouse BAF3 cells harboring LMNA fused TRKA-G667S mutant allografted in nude mouse assessed as tumor growth inhibition at 80 mg/kg, po administered twice daily for 10 days relative to control; format: functional; conditions: 240 h, time 10 day, read-out: TGI
Method in brief: (§5)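 Nu/nu mice given 1 million BaF3 cells (TEL-TRKA, TEL-TRKB, TEL-TRKC, LMNA-TRKA-F589L or LMNA-TRKA-G667S) in DMEM, 1:1 with matrigel, injected subcutaneously into the right flank; oral gavage began at 200–400 mm³, 5 mice per group, compound in 0.5% methylcellulose/0.4% Tween 80 in ddH₂O, 10 days; tumor volume [(W²×L)/2] and body weight recorded daily; TGI versus vehicle.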

[19] = Toxicity in mouse xenografted with mouse BAF3 cells harboring TEL fused TRKA assessed as effect on animals behaviour at 40 to 80 mg/kg, po administered once daily for 10 days; format: organism-based; conditions: in vivo, 240 h, dose 40-80 mg/kg/day, time 10 day; method in brief: as §1
[20] = target: T1, High affinity nerve growth factor receptor; experiment: Inhibition of wild type TEL fused TRKA (unknown origin) transfected in mouse BAF3 cells assessed as growth inhibition after 72 hrs by CCK8 assay; format: cell-based
Target sequence in this assay (P04629 33-796 limits assumed): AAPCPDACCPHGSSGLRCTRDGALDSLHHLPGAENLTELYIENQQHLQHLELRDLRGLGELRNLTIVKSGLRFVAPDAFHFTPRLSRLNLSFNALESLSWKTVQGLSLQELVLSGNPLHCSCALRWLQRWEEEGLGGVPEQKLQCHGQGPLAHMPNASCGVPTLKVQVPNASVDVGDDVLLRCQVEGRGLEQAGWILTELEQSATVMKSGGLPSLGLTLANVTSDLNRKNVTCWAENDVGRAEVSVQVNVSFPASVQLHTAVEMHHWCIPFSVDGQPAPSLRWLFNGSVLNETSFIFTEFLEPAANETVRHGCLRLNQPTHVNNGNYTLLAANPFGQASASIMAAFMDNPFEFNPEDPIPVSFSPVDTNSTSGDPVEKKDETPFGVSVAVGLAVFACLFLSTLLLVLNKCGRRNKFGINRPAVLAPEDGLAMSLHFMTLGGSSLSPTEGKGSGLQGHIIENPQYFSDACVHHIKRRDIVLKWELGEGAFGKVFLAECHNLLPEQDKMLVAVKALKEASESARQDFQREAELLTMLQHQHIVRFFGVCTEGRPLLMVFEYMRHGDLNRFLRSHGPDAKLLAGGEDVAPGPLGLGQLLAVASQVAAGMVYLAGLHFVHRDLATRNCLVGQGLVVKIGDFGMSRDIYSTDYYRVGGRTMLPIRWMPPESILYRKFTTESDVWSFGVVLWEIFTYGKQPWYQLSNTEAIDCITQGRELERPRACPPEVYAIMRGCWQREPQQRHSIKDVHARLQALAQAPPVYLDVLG

[21] = Tmax in Beagle dog at 5 mg/kg, po; format: ADME, organism-based, Canis lupus familiaris; conditions: in vivo; method in brief: as §3
[22] = Cmax in Beagle dog at 5 mg/kg, po; format: ADME, organism-based, Canis lupus familiaris; parameters: route oral, dose 5 mg/kg; conditions: in vivo
[23] = tested on: BaF3; experiment: Inhibition of LMNA fused TRKA V573M mutant (unknown origin) transfected in mouse BAF3 cells assessed as growth inhibition after 72 hrs by CCK8 assay; format: cell-based; conditions: Homo sapiens
[24] = Apparent volume of distribution in Beagle dog at 5 mg/kg, po; format: ADME, organism-based, Canis lupus familiaris; conditions: in vivo
[25] = target: T2, BDNF/NT-3 growth factors receptor; experiment: Inhibition of human TRKB assessed as remaining enzyme activity at 1 uM by Kinomescan method relative to control
Target sequence in this assay (Q16620 32-822 limits assumed): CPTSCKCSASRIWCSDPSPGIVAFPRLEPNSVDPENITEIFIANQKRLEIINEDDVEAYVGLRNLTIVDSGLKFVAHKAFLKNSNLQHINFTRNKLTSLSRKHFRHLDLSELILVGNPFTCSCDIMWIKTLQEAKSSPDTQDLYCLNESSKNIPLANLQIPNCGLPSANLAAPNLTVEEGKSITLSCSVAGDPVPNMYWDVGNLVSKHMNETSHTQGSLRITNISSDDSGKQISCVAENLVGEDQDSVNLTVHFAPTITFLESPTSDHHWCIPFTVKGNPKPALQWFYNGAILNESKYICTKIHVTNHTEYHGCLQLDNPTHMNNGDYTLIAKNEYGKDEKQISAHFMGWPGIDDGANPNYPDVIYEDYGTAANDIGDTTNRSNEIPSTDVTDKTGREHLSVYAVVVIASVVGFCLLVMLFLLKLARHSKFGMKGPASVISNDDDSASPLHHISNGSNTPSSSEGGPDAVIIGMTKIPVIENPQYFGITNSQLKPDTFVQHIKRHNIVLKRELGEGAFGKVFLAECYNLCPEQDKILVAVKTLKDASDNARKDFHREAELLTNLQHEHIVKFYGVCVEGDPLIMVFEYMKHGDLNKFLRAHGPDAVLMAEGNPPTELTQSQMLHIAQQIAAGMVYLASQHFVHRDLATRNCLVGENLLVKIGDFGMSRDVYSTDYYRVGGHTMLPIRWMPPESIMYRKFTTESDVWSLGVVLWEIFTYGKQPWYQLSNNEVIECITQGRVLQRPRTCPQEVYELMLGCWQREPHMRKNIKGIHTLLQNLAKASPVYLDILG

[26] = Toxicity in mouse xenografted with mouse BAF3 cells harboring […] TRKA-G667S mutant assessed as effect on abnormal behaviour at 40 to 80 mg/kg, po administered twice daily for 10 days; format: organism-based; conditions: in vivo, 240 h, dose 40-80 mg/kg, time 10 day; method in brief: as §1
[27] = tested on: BaF3; experiment: Antitumor activity against mouse BAF3 cells harboring TEL fused TRKA allografted in nude mouse assessed as tumor growth inhibition administered orally once daily for 10 days; format: functional, cell-based; conditions: dose 40-80 mg/kg/day, time 10.0 day; method in brief: as §5
[28] = Apparent volume of distribution in mouse at 10 mg/kg, po; format: ADME, organism-based; conditions: in vivo
[29] = Half life in mouse at 1 mg/kg, iv; format: ADME, organism-based; conditions: in vivo
[30] = Oral bioavailability in Beagle dog at 5 mg/kg; format: ADME, organism-based, Canis lupus familiaris; conditions: in vivo; method in brief: as §3

Platelet-derived growth factor receptor beta, sequence (P09619 whole entry): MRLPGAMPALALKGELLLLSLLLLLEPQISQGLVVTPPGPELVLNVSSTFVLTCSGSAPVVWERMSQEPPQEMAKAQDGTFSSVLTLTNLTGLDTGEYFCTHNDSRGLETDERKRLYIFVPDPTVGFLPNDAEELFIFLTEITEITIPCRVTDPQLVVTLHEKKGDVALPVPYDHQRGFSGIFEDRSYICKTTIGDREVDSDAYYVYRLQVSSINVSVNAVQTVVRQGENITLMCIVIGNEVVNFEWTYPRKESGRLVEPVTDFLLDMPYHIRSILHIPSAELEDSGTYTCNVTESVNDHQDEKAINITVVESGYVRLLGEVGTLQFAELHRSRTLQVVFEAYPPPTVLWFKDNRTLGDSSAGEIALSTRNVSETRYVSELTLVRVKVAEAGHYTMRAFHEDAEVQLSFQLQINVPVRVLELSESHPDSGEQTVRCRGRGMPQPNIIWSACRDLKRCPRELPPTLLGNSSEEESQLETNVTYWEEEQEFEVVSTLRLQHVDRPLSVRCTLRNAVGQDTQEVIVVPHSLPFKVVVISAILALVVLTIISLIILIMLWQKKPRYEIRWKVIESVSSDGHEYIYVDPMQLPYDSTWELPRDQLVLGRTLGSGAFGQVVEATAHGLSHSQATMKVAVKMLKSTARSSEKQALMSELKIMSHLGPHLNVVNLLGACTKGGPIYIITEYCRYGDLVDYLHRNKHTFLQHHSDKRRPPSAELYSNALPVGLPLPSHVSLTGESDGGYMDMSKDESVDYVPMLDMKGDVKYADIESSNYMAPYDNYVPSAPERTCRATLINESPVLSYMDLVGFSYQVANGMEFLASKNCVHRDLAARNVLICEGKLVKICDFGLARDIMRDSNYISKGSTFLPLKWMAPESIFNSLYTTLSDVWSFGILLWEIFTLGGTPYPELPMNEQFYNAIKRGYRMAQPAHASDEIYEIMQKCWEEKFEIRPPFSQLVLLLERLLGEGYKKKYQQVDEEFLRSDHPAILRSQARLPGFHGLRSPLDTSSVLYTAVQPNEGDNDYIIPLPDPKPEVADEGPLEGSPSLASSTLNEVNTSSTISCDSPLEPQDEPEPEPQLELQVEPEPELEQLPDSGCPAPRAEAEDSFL
High affinity nerve growth factor receptor (Homo sapiens), P04629 [G667C], sequence (P04629 whole entry G667C, looked up, the tested form may be a part): as the sequence (P04629 whole entry, the tested form may be a part) above, with G667C counted along it

t1/2 [1]: 11.8 h
t1/2 [2]: 2.7 h
IC50 [5]: 95.7 nM
Vd [6]: 4.93 L/kg
GI50 [7]: 34 nM
EC50 [8]: 26 nM
Tmax [9]: 4.7 h
Cmax [10]: 139 ng/mL
EC50 [12]: 21 nM
Tmax [13]: 1.98 min
EC50 [14]: 69 nM
AUC(0-t) [15]: 952 ng·h/mL
AUC(0-t) [17]: 323 ng·h/mL
GI50 [20]: 8.5 nM
Tmax [21]: 4.3 h
Cmax [22]: 131 ng/mL
GI50 [23]: 3 nM
Vz [24]: 149.26 L/kg
Activity [25]: 0.05%
Vz [28]: 31.567 L/kg
t1/2 [29]: 2.6 h
bioavailability [30]: 35%
Structure (SMILES): Cc1nc(NC(=O)CN2CCN(C)CC2)sc1-c1ccc2c(/C=C/c3ccccn3)n[nH]c2c1
Activity [3]: Non-Toxic
Activity [4]: Non-Toxic
Activity [11]: Non-Toxic
Activity [16]: Non-Toxic
inhibition in vivo at 80 mg/kg [18]: 89.1%
Activity [19]: Non-Toxic
Activity [26]: Non-Toxic
Activity [27]: Dose-dependent effect
